One series has as its target 5HT2C (Homo sapiens, UniProt P28335). Kind of series: PDSP radioligand binding, 5HT2C. The note with it: 10 μM.
In a further series the target is Alpha2a (Homo sapiens, UniProt P08913). Kind of series: PDSP radioligand binding, Alpha2a. The following applies: 10 μM.
The next series has as its target 5HT1e (Homo sapiens, UniProt P28566). Kind of series: PDSP radioligand binding, 5HT1e. The note with it: 10 μM.
For another series, the target named is D2 (Homo sapiens, UniProt P14416). Kind of series: PDSP radioligand binding, D2. The following applies: 10 μM.
A further series has as its target V1A (Homo sapiens, UniProt P37288). The series can be described thus: PDSP radioligand binding, V1A.
The target in the next series is calcium channel. The series can be described thus: PDSP radioligand binding, calcium channel.
Another series concerns the target DOR (Homo sapiens, UniProt P41143). Kind of series: PDSP radioligand binding, DOR. The note with it: 10 μM.
A further series has as its target M3 (Homo sapiens, UniProt P20309). The series can be described thus: PDSP radioligand binding, M3. The note with it: 10 μM.
For the next series, the target named is H1 (Homo sapiens, UniProt P35367). Kind of series: PDSP radioligand binding, H1. The note with it: 10 μM.
The subject of the next series is SNI mice. The series can be described thus: Rotorod test of motor performance. In kind it is in vivo, mouse. The note with it: IV 10 mg/kg, 48 h after injection, third trial. Put shortly: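 SNI mice given IV vehicle or test compound 10 mg/kg in sterile saline, tested 48 h later. Automated rotorod accelerating to 40 rpm over 200 s. Two training runs; latency to fall recorded on third trial. n = 6 per group; two-tailed t test.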

For a further series, the target named is V2 (Homo sapiens, UniProt P30518). Kind of series: PDSP radioligand binding, V2.
The target in a further series is 5HT3 (Homo sapiens, UniProt P46098). Kind of series: PDSP radioligand binding, 5HT3. The note with it: 10 μM.
The target of a further series is D3 (Homo sapiens, UniProt P35462). Kind of series: PDSP radioligand binding, D3. The following applies: 10 μM.
In the next series the target is 5HT5a (Homo sapiens, UniProt P47898). Kind of series: PDSP radioligand binding, 5HT5a. The note with it: 10 μM.
The target of another series is M1 (Homo sapiens, UniProt P11229). Kind of series: PDSP radioligand binding, M1. The note with it: 10 μM.
Series [1] relates to mouse spared nerve injury (SNI) model. Kind of series: Mechanical sensitivity. In kind it is in vivo. The procedure, abridged: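 Male C57Bl6/J mice with SNI (peroneal and tibial sciatic branches cut, sural spared), confirmed hypersensitive 2 weeks post-surgery and screened 21–60 days after SNI. Single intrathecal 10 μg in 5 μL saline (DMSO <5%, vehicle DMSO-matched). Blinded hindpaw von Frey, modified up–down, at set times. n = 4–11. Mean ± SEM; two-way ANOVA with Bonferroni. Repeat injections ≥14 days apart.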

For a further series, the target named is Alpha1a (Homo sapiens, UniProt P35348). The series can be described thus: PDSP radioligand binding, Alpha1a. The note with it: 10 μM.
Alpha1a, sequence (P35348 whole entry): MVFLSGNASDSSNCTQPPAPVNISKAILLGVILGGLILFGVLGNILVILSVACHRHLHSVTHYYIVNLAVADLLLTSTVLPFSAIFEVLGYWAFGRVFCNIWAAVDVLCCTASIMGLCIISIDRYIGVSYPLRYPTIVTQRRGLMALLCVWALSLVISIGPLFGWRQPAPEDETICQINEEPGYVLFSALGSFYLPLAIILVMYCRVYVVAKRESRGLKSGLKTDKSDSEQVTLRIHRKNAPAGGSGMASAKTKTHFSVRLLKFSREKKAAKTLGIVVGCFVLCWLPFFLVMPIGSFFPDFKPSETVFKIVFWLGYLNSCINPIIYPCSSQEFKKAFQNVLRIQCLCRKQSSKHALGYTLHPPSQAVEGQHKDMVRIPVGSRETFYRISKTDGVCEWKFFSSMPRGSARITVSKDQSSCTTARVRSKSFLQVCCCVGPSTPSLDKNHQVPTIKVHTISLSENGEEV

5HT2C, sequence (P28335 33-458): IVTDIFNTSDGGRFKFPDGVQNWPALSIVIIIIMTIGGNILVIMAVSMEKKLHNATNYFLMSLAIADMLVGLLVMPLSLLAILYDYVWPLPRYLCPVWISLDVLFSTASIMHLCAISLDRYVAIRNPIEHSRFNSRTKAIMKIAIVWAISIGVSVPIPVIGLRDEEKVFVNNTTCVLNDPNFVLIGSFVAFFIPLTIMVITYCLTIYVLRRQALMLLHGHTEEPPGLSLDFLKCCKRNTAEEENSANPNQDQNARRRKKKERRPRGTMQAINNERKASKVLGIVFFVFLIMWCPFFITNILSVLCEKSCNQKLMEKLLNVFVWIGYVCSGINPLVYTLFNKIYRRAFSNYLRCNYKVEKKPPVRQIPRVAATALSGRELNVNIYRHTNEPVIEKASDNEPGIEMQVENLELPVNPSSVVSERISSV
DOR, sequence (P41143 whole entry): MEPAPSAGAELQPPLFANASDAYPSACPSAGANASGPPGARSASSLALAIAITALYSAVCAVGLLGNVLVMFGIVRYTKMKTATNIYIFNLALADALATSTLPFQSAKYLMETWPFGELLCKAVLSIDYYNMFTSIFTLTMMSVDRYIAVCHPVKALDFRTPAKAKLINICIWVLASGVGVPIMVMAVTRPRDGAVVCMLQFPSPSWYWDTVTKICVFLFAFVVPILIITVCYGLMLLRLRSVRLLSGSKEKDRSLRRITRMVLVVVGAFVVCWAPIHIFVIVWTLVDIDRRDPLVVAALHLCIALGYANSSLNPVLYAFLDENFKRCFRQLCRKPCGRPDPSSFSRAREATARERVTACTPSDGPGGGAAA
M3, sequence (P20309 whole entry): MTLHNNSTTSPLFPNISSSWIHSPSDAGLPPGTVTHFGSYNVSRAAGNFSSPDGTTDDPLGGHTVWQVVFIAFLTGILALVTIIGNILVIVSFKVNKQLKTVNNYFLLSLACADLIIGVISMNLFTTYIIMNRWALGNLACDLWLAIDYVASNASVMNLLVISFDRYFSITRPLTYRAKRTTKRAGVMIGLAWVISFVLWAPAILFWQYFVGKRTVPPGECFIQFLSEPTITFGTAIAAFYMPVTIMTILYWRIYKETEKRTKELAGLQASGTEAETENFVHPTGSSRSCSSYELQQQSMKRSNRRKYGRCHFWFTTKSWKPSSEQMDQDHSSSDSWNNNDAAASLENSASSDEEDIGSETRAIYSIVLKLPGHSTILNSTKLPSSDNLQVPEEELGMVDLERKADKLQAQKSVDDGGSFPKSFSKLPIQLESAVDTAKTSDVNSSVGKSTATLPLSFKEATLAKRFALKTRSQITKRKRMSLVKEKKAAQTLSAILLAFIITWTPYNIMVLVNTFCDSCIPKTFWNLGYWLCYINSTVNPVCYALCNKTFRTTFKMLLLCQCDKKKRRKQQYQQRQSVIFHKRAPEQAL
5HT1e, sequence (P28566 whole entry): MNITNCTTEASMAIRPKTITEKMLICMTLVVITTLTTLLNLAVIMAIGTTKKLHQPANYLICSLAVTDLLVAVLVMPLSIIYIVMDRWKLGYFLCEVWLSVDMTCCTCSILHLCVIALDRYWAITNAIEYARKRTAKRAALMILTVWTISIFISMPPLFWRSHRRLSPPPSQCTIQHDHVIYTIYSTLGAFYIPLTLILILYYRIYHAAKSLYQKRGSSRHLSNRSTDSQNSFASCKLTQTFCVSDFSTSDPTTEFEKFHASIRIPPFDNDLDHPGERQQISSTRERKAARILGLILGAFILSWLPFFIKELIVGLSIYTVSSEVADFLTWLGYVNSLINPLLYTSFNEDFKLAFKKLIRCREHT
H1, sequence (P35367 whole entry): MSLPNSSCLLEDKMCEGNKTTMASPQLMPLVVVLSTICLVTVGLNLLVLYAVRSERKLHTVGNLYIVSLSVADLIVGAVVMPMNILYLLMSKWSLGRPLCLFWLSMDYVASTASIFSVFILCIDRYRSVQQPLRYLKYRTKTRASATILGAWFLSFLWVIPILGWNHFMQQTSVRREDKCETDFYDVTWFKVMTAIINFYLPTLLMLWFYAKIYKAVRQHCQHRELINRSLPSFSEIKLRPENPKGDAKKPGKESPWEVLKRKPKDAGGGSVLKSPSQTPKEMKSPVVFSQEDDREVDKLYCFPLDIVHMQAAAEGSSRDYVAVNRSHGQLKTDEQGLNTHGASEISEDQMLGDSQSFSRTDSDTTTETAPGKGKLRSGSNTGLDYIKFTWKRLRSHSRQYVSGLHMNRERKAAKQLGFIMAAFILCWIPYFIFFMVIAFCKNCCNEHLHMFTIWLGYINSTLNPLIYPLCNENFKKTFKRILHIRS
Alpha2a, sequence (P08913 whole entry): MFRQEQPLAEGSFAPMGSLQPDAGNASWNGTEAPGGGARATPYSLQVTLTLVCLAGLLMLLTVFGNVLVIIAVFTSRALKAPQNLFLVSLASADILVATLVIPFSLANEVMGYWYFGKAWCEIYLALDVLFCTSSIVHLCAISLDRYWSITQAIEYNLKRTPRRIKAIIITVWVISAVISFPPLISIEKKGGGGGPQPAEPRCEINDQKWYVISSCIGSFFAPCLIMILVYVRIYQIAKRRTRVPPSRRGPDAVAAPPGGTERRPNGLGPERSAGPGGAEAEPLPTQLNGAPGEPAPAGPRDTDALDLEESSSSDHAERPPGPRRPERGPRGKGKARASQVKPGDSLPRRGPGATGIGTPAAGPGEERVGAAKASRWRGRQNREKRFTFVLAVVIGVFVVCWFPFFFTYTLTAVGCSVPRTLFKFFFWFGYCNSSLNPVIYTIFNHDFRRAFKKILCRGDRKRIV
M1, sequence (P11229 whole entry): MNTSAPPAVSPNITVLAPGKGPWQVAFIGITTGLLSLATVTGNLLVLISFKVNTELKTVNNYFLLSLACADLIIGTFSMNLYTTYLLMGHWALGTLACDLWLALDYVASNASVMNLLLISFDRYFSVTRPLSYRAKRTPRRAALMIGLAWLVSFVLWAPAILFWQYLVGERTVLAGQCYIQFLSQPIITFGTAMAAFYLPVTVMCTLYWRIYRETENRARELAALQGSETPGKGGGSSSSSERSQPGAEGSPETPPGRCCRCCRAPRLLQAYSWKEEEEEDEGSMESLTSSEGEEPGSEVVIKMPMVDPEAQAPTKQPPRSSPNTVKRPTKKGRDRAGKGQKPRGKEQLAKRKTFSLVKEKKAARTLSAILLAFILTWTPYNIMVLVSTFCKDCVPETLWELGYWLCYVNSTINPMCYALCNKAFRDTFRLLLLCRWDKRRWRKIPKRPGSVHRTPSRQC
V2, sequence (P30518 whole entry): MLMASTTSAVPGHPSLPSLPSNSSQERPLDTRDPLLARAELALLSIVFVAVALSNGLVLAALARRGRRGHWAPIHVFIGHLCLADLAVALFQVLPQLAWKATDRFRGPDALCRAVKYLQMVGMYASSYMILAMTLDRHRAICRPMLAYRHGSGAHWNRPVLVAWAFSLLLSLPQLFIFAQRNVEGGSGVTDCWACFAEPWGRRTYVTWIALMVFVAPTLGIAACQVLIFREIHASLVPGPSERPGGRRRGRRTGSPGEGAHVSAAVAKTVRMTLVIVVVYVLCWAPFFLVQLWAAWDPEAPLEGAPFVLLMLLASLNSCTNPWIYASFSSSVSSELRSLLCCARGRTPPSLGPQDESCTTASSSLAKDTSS
D3, sequence (P35462 whole entry): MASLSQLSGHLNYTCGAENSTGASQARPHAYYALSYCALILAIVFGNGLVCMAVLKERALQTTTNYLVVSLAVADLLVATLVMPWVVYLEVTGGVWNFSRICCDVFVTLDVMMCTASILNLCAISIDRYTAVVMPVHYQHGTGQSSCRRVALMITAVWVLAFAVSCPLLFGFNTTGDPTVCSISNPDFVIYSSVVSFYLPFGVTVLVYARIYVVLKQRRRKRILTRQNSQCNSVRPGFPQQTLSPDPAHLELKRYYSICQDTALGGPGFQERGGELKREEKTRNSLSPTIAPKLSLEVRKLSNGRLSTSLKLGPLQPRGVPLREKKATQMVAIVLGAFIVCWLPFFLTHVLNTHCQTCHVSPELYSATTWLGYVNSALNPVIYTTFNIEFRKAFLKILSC
D2, sequence (P14416 whole entry): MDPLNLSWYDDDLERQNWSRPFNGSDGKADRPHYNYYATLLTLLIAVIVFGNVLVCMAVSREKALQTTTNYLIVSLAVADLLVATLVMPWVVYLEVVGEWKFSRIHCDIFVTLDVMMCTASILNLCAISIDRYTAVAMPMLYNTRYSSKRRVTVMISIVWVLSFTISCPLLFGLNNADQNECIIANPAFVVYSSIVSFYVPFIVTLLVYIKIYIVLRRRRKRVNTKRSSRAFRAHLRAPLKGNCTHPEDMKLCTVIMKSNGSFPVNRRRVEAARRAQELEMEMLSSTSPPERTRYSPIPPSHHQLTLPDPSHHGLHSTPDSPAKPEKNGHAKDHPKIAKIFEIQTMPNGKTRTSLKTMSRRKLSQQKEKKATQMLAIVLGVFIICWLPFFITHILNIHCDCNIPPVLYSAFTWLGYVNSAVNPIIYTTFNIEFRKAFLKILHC

For the molecule `OCCCN1CCCC2CC1c1cc(-c3ccc(C(F)(F)F)cc3)ccc12` (racemic) [UKH-1114, (±)-9-(4-(Trifluoromethyl)phenyl)-3,4,5,6-tetrahydro-1,6-methanobenzo[c]azocin-2(1H)-yl)propan-1-ol], the “inhibition of radioligand binding (Ki column, footnote a)” value on 5HT2C, on Alpha2a, on 5HT1e, at D2, on DOR and at M3 was “^a (<50% inhibition of radioligand binding at 10 μM)” each time. Also, the “inhibition of radioligand binding (Ki column, footnote a)” value on H1, on 5HT3, at D3, at 5HT5a, on M1 and at Alpha1a was “^a (<50% inhibition of radioligand binding at 10 μM)” throughout. Further, the Ki at V1A, on calcium channel and at V2 was > 10 µM in each case. For the same molecule, the “effect on motor performance (latency to fall, rotorod)” value in the series on SNI mice is given as “no effect”. Moreover, in series [1] (IT), the “time of peak relief of mechanical hypersensitivity after dosing” value came to 48 h. Moreover, the “effect on SNI-induced mechanical hypersensitivity” value in series [1] (single IT injection, 10 μg, vs vehicle) is “significant antimechanical hypersensitivity effects at either 24 or 48 h”.

For the origin of these results see publication PMC5715471 (ACS chemical neuroscience, 2017).
